Ins promoter up: MIN6 insulin promoter up-regulation | hit rate 0.3% among 190,000 | MIN6 insulin promoter-GFP reporter, high-content imaging; active compounds read high | z-score at 5 µM;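 active means z-score above 3 at 5 µM with at least 500 cells counted in the well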
Autophagy mod: modulators of autophagy; MEF GFP-LC3 puncta imaging; test concentration mostly 10 µM; calls only at 10 µM (by protocol); hit rate 0.98% among 190,000; AID 463193;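 active means percentage of spot-positive cells more than 3 SD above its plate mean, without a fluorescence outlier flag or 80% toxicity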;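 further: spot-positive cell cutoff set from DMSO-treated cells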
Rad51 HR inh: blocks human Rad51 in homologous recombination | hRad51 DNA strand exchange, fluorescence dequenching | Q06609 | inhibition, % at 10 µM | hit rate 0.085% among 200,000;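 active means inhibition above 40% at the single screening dose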;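 further: 0% = DMSO control wells and 100% = blanks with heterologous ssDNA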
Target sequence (Q06609 whole entry, looked up): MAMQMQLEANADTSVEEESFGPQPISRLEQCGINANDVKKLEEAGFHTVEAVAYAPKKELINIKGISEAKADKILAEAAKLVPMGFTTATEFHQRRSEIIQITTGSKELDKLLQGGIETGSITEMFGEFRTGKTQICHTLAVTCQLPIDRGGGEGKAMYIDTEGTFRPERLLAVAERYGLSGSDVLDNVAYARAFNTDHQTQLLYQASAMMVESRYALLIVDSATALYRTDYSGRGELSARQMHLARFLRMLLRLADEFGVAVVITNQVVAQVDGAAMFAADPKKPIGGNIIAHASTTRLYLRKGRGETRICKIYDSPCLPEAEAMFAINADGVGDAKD
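Material: Human Rad51 nucleoprotein filaments preassembled on unlabelled ssDNA | Also added: Labelled 47-mer dsDNA for strand exchange | Dosing: Single dose, 10 µM final compound | Schedule: 30-min compound preincubation and 15-min exchange, both room temperature | Technique: Fluorescence dequenching at 485/520 nm | Measure: Percent inhibition relative to plate controls and blanks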
WT yeast gro inh: growth inhibition of WT yeast, mitochondrial fusion screen. inhibition, % at 10 µM. hit rate 2.1% among 190,000. mitochondrial fusion phenotypic screen, WT strain; in the data active means inhibition above about 58%; tested in S. cerevisiae
SKKanGAS inh: blocks kanamycin growth of S. pyogenes SKKanGAS strain; BacTiter-Glo, 6 h; inhibition, % at 7.5 µM; hit rate 1.3% among 300,000;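 active means mean replicate score, as percent of positive control median, at least 50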;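 further: strain carries kanamycin resistance gene driven by streptokinase promoter and grows in 40 µg/ml kanamycin; loss of luminescence reflects streptokinase promoter inhibition or plain growth inhibition; 0% = median of DMSO wells and 100% = positive control at its reference dose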
Cl transport mod: modulates chloride dependent transport by human KCC2. KCC2 cells, thallium flux FluoZin-2 fluorescence. B-score of Tl+ flux slope (higher = more flux/activation; lower = inhibition) at 10 µM. hit rate 2.2% among 190,000. AID 1456;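 active means thallium flux slope and its plate-corrected score both differing from the plate sample mean at a set confidence after two filtering rounds, in either direction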;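 further: slope of fluorescence scaled to starting intensity during 10 to 20 s after thallium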
Numbers without * were called inactive; i = inactive; x = no result shown; + = active, no number. In the library only some 4.2% were active in any assay of this set; here they are far more common.

SMILES	Ins promoter up	Autophagy mod	Rad51 HR inh	WT yeast gro inh	SKKanGAS inh	Cl transport mod
Cc1cccc(N2CCN(C(=O)c3c(C)nn(Cc4ccccc4Cl)c3C)CC2)c1C	-1.4	i	-2	60*	23	-0.11
CC(Nc1ccc(Br)cn1)c1cc(Cl)ccc1O (stereo not drawn)	0.33	i	x	73*	3	x
CCCCC(=O)NC(c1ccc(Cl)cc1)c1ccc2cccnc2c1O (stereo not drawn)	x	x	x	x	70*	x
C/C(=N\Nc1nc2ccccc2[nH]1)c1cc2ccccc2o1	-0.43	i	1	60*	-7	0.53
COc1cccc(S(=O)(=O)NCc2ccc(C(=O)Nc3ccc(Cl)c(Cl)c3)cc2)c1	3.1*	i	2	6	6	-0.04
CCCNC1=CC(=O)CC(C)(C)C1	-0.47	i	5	-6	-4	0.033
Cc1ccc(C)c(N=Nc2nc3ccccc3n2C)c1	-1.5	i	1	82*	5	-2.8
CCCSc1nsc(NC(=O)C(c2ccccc2)c2ccccc2)n1	1.7	i	-4	-31	100*	-0.00068
O=S(=O)(Nc1nc2ccccc2nc1NCc1ccco1)c1ccc(Cl)cc1	0.38	i	3	58*	11	-1
CCCCN1C(=O)C(=Nc2cccc3cnccc23)c2ccccc21	0.23	i	-6	6	9	-1.6
O=C(N/N=C/c1ccc(O)cc1)Nc1cccc2nsnc12	-0.01	i	13	10	-3	0.88
CCCCCOc1ccc(Br)cc1CSC(=N)N	-1.6	i	6	65*	-3	1.2
COc1ccc(/C=C/c2nc3cc(-c4ccccc4)ccc3o2)cc1O	-0.08	i	-3	67*	88*	1.2
CCOc1ccc(Cn2c3ccc(OC)cc3c3nc4ccccc4nc32)cc1	0	+	-62	-33	x	0.91
C=CCNC(=S)/N=c1/ccccn1CC	-0.26	x	-14	x	3	0.77
C/C(=N\NC(=S)NC1CCCCC1)c1ccc(C#N)cc1	-0.77	+	5	18	-4	2.1
O=C(O)c1cc(-c2ccc(Cl)cc2)n(-c2cccc(Cl)c2)n1	x	x	x	x	1	x
c1ccc(Cn2nnc3c(NCc4ccc5c(c4)OCO5)nc(C4CC4)nc32)cc1	-1	+	-2	7	-6	x
Cc1c(-c2n[nH]c(=S)n2-c2ccc(C(F)(F)F)cc2)nnn1-c1ccccc1	x	i	6	6	-6	1.6
Cc1cc(C)c(NC(=S)NCCCSC2CCCCC2)c(C)c1	x	i	-12	75*	9	1
COc1ccc(CCNC(=O)C2CCC(C(C)(C)C)CC2)cc1OC (stereo not drawn)	x	x	x	x	-24	x
Cc1ccc(C)[n+](CC(=O)c2ccc(-c3ccccc3)cc2)c1	-0.7	i	6	-4	-4	-2.2
CC(=O)c1cccc(OC(=O)c2ccc3c(=O)n4c(nc3c2)CCC4)c1	x	x	x	x	54*	x
Cc1ccc(/C=C/C(=O)c2ccccc2O)cc1	0.32	x	11	x	13	-0.21
CC(C)c1ccc(S(=O)(=O)/N=C2/C=CC(=O)c3ccccc32)cc1	1.6	i	x	68*	x	1.1
SMILES	Ins promoter up	Autophagy mod	Rad51 HR inh	WT yeast gro inh	SKKanGAS inh	Cl transport mod
O=C(CNc1cccc2ccccc12)N/N=C/c1ccc[nH]1	-0.76	x	14	x	50*	-0.22
CCc1nnc(NC(=O)c2ccc3c(c2)C(=O)N(CC)C3=O)s1	x	i	4	-1	-3	0.36
COc1cccc(C(=O)Nc2cccc(C(=O)N3CCOCC3)c2)c1	0.14	i	-11	9	-5	0.19
Cc1nn(-c2ccccc2)c2sc(C(=O)N3CCc4ccccc4C3)cc12	-0.31	i	-4	37	55*	-1
O=C(O)c1ccc(COc2ccc3ccccc3c2/C=C2/NC(=O)N(c3ccccc3)C2=O)cc1	0.3	i	5	7	43	-1.3
O=C(C1CC1c1ccccc1)N1CCN(c2cccc(Cl)c2)CC1 (stereo not drawn)	-0.82	i	0	77*	x	-0.94
N#Cc1c(NC(=O)c2cccnc2)sc2c1CCC2	x	i	1	x	15	0.085
CCN(Cc1ccccc1)C(=O)COC(=O)c1cc(=O)[nH]c2ccccc12	0.93	i	7	11	0	-0.049
CCN(CC)C(=O)Cn1c(=O)c2ccccc2n2c(=S)sc(-c3cccc(C)c3)c12	1.4	+	-100	-3	5	i
COc1ccc(N2CCN(C(CNC(=O)C3CCCCC3)c3ccco3)CC2)cc1 (stereo not drawn)	x	x	x	x	5	x
O=C(CCc1ccc(S(=O)(=O)N2CCOCC2)cc1)OCc1nc2ccccc2s1	0.71	i	4	11	-3	x
CC(C)N1CCc2c(sc(NC(=O)c3cc4cc([N+](=O)[O-])ccc4s3)c2C(N)=O)C1	x	i	-103	-11	10	-0.31
Cc1ccc(-n2sc3ccccc3c2=O)cc1	0.88	i	0	96	96*	1.1
COc1ccccc1C1=NOC(C)(c2nnc(Cc3ccccc3)o2)C1 (stereo not drawn)	x	x	x	x	2	x
COC(=O)C1=CN(CCOC23CC4CC(CC(C4)C2)C3)C=C(C(=O)OC)C1c1ccsc1	0.44	i	-4	68*	6	-0.025
COc1ccc(C(=O)NNC(=S)NC(=O)/C=C/c2cccs2)cc1	-0.07	i	23	8	62*	13*
CCOC(=O)Cc1c(Sc2ccccc2)c2cc(C)ccc2n1C	-0.18	i	-4	68*	-16	0.92
C[C@H](NC(=O)c1nc[nH]c1C(=O)N[C@@H](Cc1ccccc1)C(=O)OC(C)(C)C)C(=O)OC(C)(C)C	0.57	x	1	x	7	0.064
COc1ccccc1N1CCN(CCCOc2ccc(F)cc2)CC1	-0.45	i	10	23	0	0.33
Cc1cc(C)cc(NC(=O)CCN2CCCC2)c1	0.27	i	0	0	5	-0.05
Nc1nc(N)c(C=Nc2ccc(Br)cc2)c(Nc2ccc(Br)cc2)n1	-0.15	x	8	x	100*	-2.8
CNS(=O)(=O)c1cc(-c2nnc(N3CCOCC3)c3ccccc23)ccc1C	x	x	x	x	-9	x
CC(C)(C)[C@H]1CCC(=O)N([C@H](CSc2ccccc2)Cc2ccccc2)CC1	x	x	x	x	63*	x
O=C(NC1CCSC1=O)C1CCCCC1 (stereo not drawn)	-0.3	i	x	0	-4	1.2
CCCC1=Nc2cc(C(=O)NCCCOCC)ccc2Sc2ccccc21	-1.1	i	2	-4	-6	-1.1
Cc1cc(=O)oc2cc(OCCSCCN3CCCCC3)ccc12	0.39	x	18	x	6	0.17
Cc1ccc(NC(=S)NC(=O)c2cncc(Br)c2)cc1Cl	x	x	x	x	24	x

Screening results from PubChem BioAssay.
